Assay [1] deals with Mycobacterium tuberculosis. The assay is described as follows: Antimycobacterial activity against non-replicating Mycobacterium tuberculosis mc2 6220 harboring panCD/lysA deletion mutant incubated for 3 days measured at OD580 = 0.1 by two-fold serial dilution method. In kind it is functional. The method, boiled down: (§1)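 M. tuberculosis mc26220 washed twice in PBS-tyloxapol and resuspended in Sauton's-based nonreplicating medium (pH 5.0, butyrate 0.05%, BSA, tyloxapol, lysine, pantothenate, 0.5 mM NaNO2). Incubated at 1% O2, 5% CO2 with 2-fold serially diluted compound from DMSO. After 3 days, diluted 5-fold in fresh replicating medium for outgrowth at 20% O2. Reported as MIC90.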

The test system of assay [2] is Mycobacterium tuberculosis. The assay is described as follows: Antimycobacterial activity against replicating Mycobacterium tuberculosis mc2 6220 harboring panCD/lysA deletion mutant by two-fold serial dilution method. In kind it is functional. The essentials:
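M. tuberculosis mc26220 in replicating medium supplemented with glycerol (final 0.5%), OADC, casamino acids 0.05%, lysine 240 μg/mL and pantothenate 24 μg/mL. Exposed to 2-fold serially diluted compound from DMSO. OD580 read after 7 days at 20% O2, 5% CO2. Reported as MIC90.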

In assay [3] the test system is Mycobacterium tuberculosis. The assay is described as follows: Antimycobacterial activity against non-replicating Mycobacterium tuberculosis mc2 6220 harboring panCD/lysA deletion mutant incubated for 7 days measured at OD580 = 0.1 by two-fold serial dilution method. The assay is classed as functional. The method, boiled down: as §1
Assay [4] concerns Mycobacterium tuberculosis. The assay is described as follows: Antimycobacterial activity against replicating Mycobacterium tuberculosis mc2 6220 harboring panCD/lysA deletion mutant incubated for 3 days measured at OD580 = 0.01 by two-fold serial dilution method. In kind it is functional.
Assay [5] has as its system Mycobacterium tuberculosis. The assay is described as follows: Antimycobacterial activity against non-replicating Mycobacterium tuberculosis mc2 6220 harboring panCD/lysA deletion mutant incubated for 6 days measured at OD580 = 0.1 by two-fold serial dilution method. In kind it is functional. The method, boiled down:
as §1

Assay [6] concerns Mycobacterium tuberculosis. The assay is described as follows: Antimycobacterial activity against non-replicating Mycobacterium tuberculosis mc2 6220 harboring panCD/lysA deletion mutant incubated for 3 days measured at OD580 = 0.01 by two-fold serial dilution method. The assay is classed as functional. The method, boiled down: as §1
Assay [7] relates to Mycobacterium tuberculosis. The assay is described as follows: Antimycobacterial activity against non-replicating Mycobacterium tuberculosis mc2 6220 harboring panCD/lysA deletion mutant incubated for 7 days measured at OD580 = 0.01 by high throughput screen assay. In kind it is functional, organism-based.
In assay [8] the test system is Mycobacterium tuberculosis. The assay is described as follows: Antimycobacterial activity against non-replicating Mycobacterium tuberculosis mc2 6220 harboring panCD/lysA deletion mutant incubated for 6 days measured at OD580 = 0.01 by two-fold serial dilution method. In kind it is functional. The method, boiled down:
as §1

Assay [9] relates to Mycobacterium tuberculosis. The assay is described as follows: Antimycobacterial activity against non-replicating Mycobacterium tuberculosis mc2 6220 harboring panCD/lysA deletion mutant incubated for 7 days measured at OD580 = 0.01 by two-fold serial dilution method. In kind it is functional. The method, boiled down:
as §1

Values after ≈ are worked out from the molar mass of the structure shown. Active and inactive are the calls of the source. No cut-off for these calls is given here. Where only a bound is given, the exact number is not on record here.

What is called MIC90 is the lowest concentration that inhibits either 90% of growth or 90% of the strains tested, depending on the study. The low end stands for higher susceptibility, the high end for lower susceptibility. Take `CC1=C(C(=O)O)N2C(=O)[C@@H](NC(=O)[C@H](N)c3ccccc3)[C@H]2SC1` [CEPHALEXIN ANHYDROUS]: the MIC90 in assay [1] is 61.35 µg/mL (≈ 177 µM); in assay [2], 33.99 µg/mL (≈ 97.8 µM); in assay [3] it was 100 µg/mL (≈ 288 µM); in [4], 33.99 µg/mL (≈ 97.8 µM); in assay [5], 70.42 µg/mL (≈ 203 µM); in [6], 97.93 µg/mL (≈ 282 µM).

Take `CCCOC(=O)N[C@@H]1C(=O)N2C(C(=O)OCCC)=C(C)CS[C@H]12`: the MIC90 came to 2.61 µg/mL (≈ 7.62 µM) in [1]; 55.44 µg/mL (≈ 162 µM) in assay [2]; 55.44 µg/mL (≈ 162 µM) in [4]; 0.52 µg/mL (≈ 1.52 µM) in assay [5]; 3.11 µg/mL (≈ 9.08 µM) in assay [6]. Also, the outcome in assay [7] was Active.

`COC(=O)C1=C(C)CS[C@@H]2[C@H](NC(=O)CCc3ccc(OC)cc3)C(=O)N12`: the MIC90 in [2] is 59.82 µg/mL (≈ 153 µM); in assay [3] it was 3.28 µg/mL (≈ 8.4 µM); in [6], 0.39 µg/mL (≈ 0.999 µM).

As to `C#CCOC(=O)C1=C(C)CS[C@@H]2[C@H](NC(=O)CCc3ccc(Cl)cc3)C(=O)N12`, the results for the MIC90 in [1], in assay [2] and in assay [6] were 7.85 µg/mL (≈ 18.7 µM), more than 100 µg/mL and 0.56 µg/mL (≈ 1.34 µM), respectively.

`CCCN[C@@H]1C(=O)N2C(C(=O)OCCC)=C(C)CS[C@H]12`: the MIC90 is 2.69 µg/mL (≈ 9.01 µM) in assay [1]; more than 100 µg/mL in assay [2]; more than 100 µg/mL in assay [4]; 0.45 µg/mL (≈ 1.51 µM) in assay [5]; 0.7 µg/mL (≈ 2.35 µM) in assay [6]. In assay [7], the result was Active.

Consider `C#CCOC(=O)C1=C(C)CS[C@@H]2[C@H](NC(=O)CCc3ccccc3)C(=O)N12`, for which the MIC90 in [1] was 19.97 µg/mL (≈ 51.9 µM); in assay [2], more than 100 µg/mL; in [6], 1.11 µg/mL (≈ 2.89 µM).

`CCCOC(=O)C1=C(C)CS[C@@H]2[C@H](NC(=O)COc3ccccc3)C(=O)N12`: the MIC90 was 1.76 µg/mL (≈ 4.51 µM) in assay [1]; more than 100 µg/mL in [2]; 1.05 µg/mL (≈ 2.69 µM) in assay [3]; more than 100 µg/mL in assay [4]; 0.64 µg/mL (≈ 1.64 µM) in assay [8]; 1.05 µg/mL (≈ 2.69 µM) in [5]. Besides, the figures for the MIC90 in [6] and in assay [9] were 0.9 µg/mL (≈ 2.3 µM) and 0.64 µg/mL (≈ 1.64 µM), respectively. The outcome in assay [7] was Active.

On to `CCCOC[C@H]1C(C)=CS[C@@H]2[C@H](NC(=O)COc3ccccc3)C(=O)N21`, for which the MIC90 in assay [1] and in [2] was more than 100 µg/mL throughout.

Consider `CC1=C(c2nc(C)no2)N2C(=O)[C@@H](NC(=O)COc3ccc(C(F)(F)F)cc3)[C@H]2SC1`, for which the MIC90 in assay [1] was 5.26 µg/mL (≈ 11.6 µM); in [2] it was more than 100 µg/mL.

Consider `COCC1=C(C)CS[C@@H]2[C@H](NC(=O)COc3ccccc3)C(=O)N12`, for which the values for the MIC90 in assay [1] and in assay [2] were more than 100 µg/mL and more than 96.74 µg/mL, respectively.

The values above are taken from ChEMBL document CHEMBL4425095, “Novel Cephalosporins Selectively Active on Nonreplicating Mycobacterium tuberculosis” (J Med Chem, 2016).
